From ChEMBL document CHEMBL1148254, “Lead discovery of quinoxalinediones as an inhibitor of dipeptidyl peptidase-IV (DPP-IV) by high-throughput screening” (Bioorg Med Chem Lett, 2004)

Target: Dipeptidyl peptidase 4 (Rattus norvegicus) (UniProt P14740)
Assay: Inhibitory activity against Dipeptidylpeptidase IV in rat
Set-up: concentration or dose not given beside the values
Conditions: concentration not given here
Method in brief: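 Rat plasma was the enzyme source, incubated with Ala-Pro-AFC substrate (40) at room temperature, pH 7.8, for 1 h with or without test compound (20). Compounds were dissolved in DMSO, giving 5% DMSO in the assay mixture. Released AFC was read by fluorescence at 360 nm excitation and 485 nm emission, and a reference inhibitor was included.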

Chain of Dipeptidyl peptidase 4 (Rattus norvegicus) (P14740 whole entry, looked up): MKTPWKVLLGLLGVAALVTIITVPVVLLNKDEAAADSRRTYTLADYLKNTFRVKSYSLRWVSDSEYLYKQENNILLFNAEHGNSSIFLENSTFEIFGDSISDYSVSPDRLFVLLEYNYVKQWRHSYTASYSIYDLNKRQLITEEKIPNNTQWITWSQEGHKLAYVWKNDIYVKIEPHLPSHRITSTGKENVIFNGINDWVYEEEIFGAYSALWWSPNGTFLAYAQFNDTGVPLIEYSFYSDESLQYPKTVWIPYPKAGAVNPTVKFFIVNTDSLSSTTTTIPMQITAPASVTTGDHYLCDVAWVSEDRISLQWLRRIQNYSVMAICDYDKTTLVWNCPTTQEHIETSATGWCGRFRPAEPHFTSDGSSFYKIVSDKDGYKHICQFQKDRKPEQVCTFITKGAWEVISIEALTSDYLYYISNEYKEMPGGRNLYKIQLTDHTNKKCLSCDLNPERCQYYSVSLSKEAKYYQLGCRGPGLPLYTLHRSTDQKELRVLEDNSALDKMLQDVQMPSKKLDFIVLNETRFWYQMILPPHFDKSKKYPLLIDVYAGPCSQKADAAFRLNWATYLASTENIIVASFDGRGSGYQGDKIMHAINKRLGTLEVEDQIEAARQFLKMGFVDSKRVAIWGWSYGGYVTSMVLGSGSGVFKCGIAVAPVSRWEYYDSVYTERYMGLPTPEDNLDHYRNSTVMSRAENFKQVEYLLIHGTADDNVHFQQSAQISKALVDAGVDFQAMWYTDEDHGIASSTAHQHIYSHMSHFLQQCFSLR

| SMILES | inhibition [%] |
| --- | --- |
| O=C(Nc1ccc(F)cc1F)Nn1c(=O)c(=O)[nH]c2cc([N+](=O)[O-])ccc21 | 5.1 |
| O=C(Nc1ccccc1)Nn1c(=O)c(=O)[nH]c2cc([N+](=O)[O-])ccc21 | 3.6 |
| O=c1[nH]c2ccccc2n(NC(=S)Nc2ccccc2)c1=O | 26.5 |
| O=c1[nH]c2cc(Cl)c(Cl)cc2n(NC(=S)Nc2ccccc2)c1=O | 50 |
| O=C(NC(=O)c1ccccc1)Nn1c(=O)c(=O)[nH]c2cc([N+](=O)[O-])ccc21 | 72.2 |
| Cc1ccc(NC(=O)Nn2c(=O)c(=O)[nH]c3cc([N+](=O)[O-])ccc32)cc1 | 1 |
| CC/N=C(\S)Nn1c(=O)c(=O)[nH]c2ccccc21 | 40.1 |
| O=C(NC(=S)Nn1c(=O)c(=O)[nH]c2cc(Cl)c(Cl)cc21)c1ccccc1 | 20.5 |
| O=c1[nH]c2ccccc2n(NC(=S)NCc2ccccc2)c1=O | 41.5 |
| O=c1[nH]c2ccccc2n(NC(=S)Nc2cccc(Cl)c2)c1=O | 32.1 |
| O=C(NC(=O)c1ccccc1)Nn1c(=O)c(=O)[nH]c2ccccc21 | 13 |

Second part, the compound after the results:

| inhibition [%] | SMILES |
| --- | --- |
| 23.7 | O=C(Nn1c(=O)c(=O)[nH]c2cc(Cl)c(Cl)cc21)NS(=O)(=O)c1ccccc1 |
| 57.2 | O=C(Nn1c(=O)c(=O)[nH]c2cc([N+](=O)[O-])ccc21)NS(=O)(=O)c1ccccc1 |
| 14.1 | O=C(Nn1c(=O)c(=O)[nH]c2ccccc21)NS(=O)(=O)c1ccccc1 |
| 17.3 | O=C(Nn1c(=O)c(=O)[nH]c2cc(Cl)ccc21)NS(=O)(=O)c1ccccc1 |
| 79.1 | Cc1ccccc1S(=O)(=O)NC(=O)Nn1c(=O)c(=O)[nH]c2cc([N+](=O)[O-])ccc21 |
| 12.3 | Cc1ccccc1S(=O)(=O)NC(=O)Nn1c(=O)c(=O)[nH]c2ccccc21 |
| 12.3 | Cc1ccc(S(=O)(=O)NC(=O)Nn2c(=O)c(=O)[nH]c3ccccc32)cc1 |
| 14.8 | O=C(NC(=O)c1ccccc1)Nn1c(=O)c(=O)[nH]c2cc(Cl)ccc21 |
| 10.4 | Cc1ccccc1S(=O)(=O)NC(=O)Nn1c(=O)c(=O)[nH]c2cc(Cl)c(Cl)cc21 |
| 48 | Cc1ccc(S(=O)(=O)NC(=O)Nn2c(=O)c(=O)[nH]c3cc([N+](=O)[O-])ccc32)cc1 |
| 20.5 | Cc1ccc(S(=O)(=O)NC(=O)Nn2c(=O)c(=O)[nH]c3cc(Cl)ccc32)cc1 |
| 26.4 | Cc1ccccc1S(=O)(=O)NC(=O)Nn1c(=O)c(=O)[nH]c2cc(Cl)ccc21 |
| 66.8 | O=C(Nn1c(=O)c(=O)[nH]c2cc([N+](=O)[O-])ccc21)NS(=O)(=O)c1ccc(Cl)cc1 |
| 6.6 | O=C(Nc1cccc(Cl)c1)Nn1c(=O)c(=O)[nH]c2cc([N+](=O)[O-])ccc21 |
| 21 | Cc1ccc(S(=O)(=O)NC(=O)Nn2c(=O)c(=O)[nH]c3cc(Cl)c(Cl)cc32)cc1 |
